According to ChEMBL document CHEMBL4513216, “Probing the Open Global Health Chemical Diversity Library for Multistage-Active Starting Points for Next-Generation Antimalarials” (ACS Infect Dis, 2020):

Test: Toxicity liver stage against HepG2, at 10uM
Assay type: cell-based
Set-up: test concentration 10 uM, cell line HepG2-A16-CD81EGFP
Conditions: human, HepG2-A16-CD81EGFP cells; read-out: INHIBITION
How it was run: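 Uninfected HepG2-A16-CD81EGFP cells, 3 × 10^3 per well, 1536-well, plated on prespotted compound at 10 μM final, parasite-free screening media added to match infected plates; puromycin 10 μM positive, DMSO 0.5% negative; run in parallel with 48 h PbLuc assay at 37 °C, 5% CO2; viability by CellTiter-Glo luminescence, normalized to controls.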

| SMILES | cytotoxicity at 10 µM [%] |
| --- | --- |
| O=C(Nc1cc(C(F)(F)F)c[nH]c1=O)c1ccco1 | -8.28 |
| c1ccc2c(Cc3nnc([C@H]4CCN(C5CCCCC5)C4)o3)c[nH]c2c1 | -0.00726 |
| Fc1ccc(-c2c[nH]c([C@@H]3COCCN3)n2)cc1 | -0.0368 |
| COCc1cc(C[C@@H]2CC[C@H](O)[C@@H](CN(C)C)O2)no1 | 12 |
| CCOC(=O)CNC(=O)Cn1c(-c2ccoc2)nc(C)c1C | -2.8 |
| CNC(=O)CN(C(=O)c1ccccc1)[C@H]1C[C@H]2CCOC[C@H]2C1 | -4.36 |
| COc1ccc(CNC(=O)CCCc2nnc3ccc(OC)nn23)cc1 | -5.36 |
| O=C(N[C@]12CC1CN(C(=O)c1ccco1)C2)c1ccco1 (some centres undefined) | -0.479 |
| O=C(NCC1CC1)C1CCC2(CCN(C(=O)c3cnccn3)CC2)O1 (centres undefined) | -9.28 |
| CCC(=O)N1CC[C@H](O)[C@@H]1Cc1ccccc1 | 0.081 |
| COC[C@H]1CC[C@H]2[C@H](CCN2C(=O)c2ccncc2F)O1 | -4.61 |
| Cc1noc([C@]23COC[C@H]2CN(C(=O)C2CCOCC2)C3)n1 | 9.46 |
| COc1nn(C)c2c1CCCN(C(=O)c1cccn1C)C2 | 1.53 |
| O=C1CC[C@H]2[C@H](CCN2C(=O)C2CCCO2)N1Cc1ccncc1 (some centres undefined) | 0.898 |
| CC(C)C(=O)Nc1cccc(C(=O)Nc2ccccn2)c1 | -2.37 |
| Cc1nn(C)cc1CN(C)C(=O)c1ccccn1 | 4.12 |
| CCC(CC)CN1CCN(CC(=O)Nc2ccc3nsnc3c2)CC1 | -13.8 |
| O=C(O)CSc1nccc(-c2ccc3c(c2)OCO3)n1 | -3.61 |
| CC(=O)Nc1nc(C2CCCN(C(=O)CN(C)C)C2)cs1 (centres undefined) | -43.4 |
| Cc1cnc(-c2nc(NC3CC3)ncc2-c2cc(C)no2)cn1 | -21.3 |
| NC(=O)CN1CCCC(Cc2ccc(N)nn2)C1 (centres undefined) | -31.1 |
| C[C@@H]1C[C@H](C(F)(F)F)n2nc(C3CCN(C(=O)C(C)(C)C)CC3)cc2N1 | -32.8 |

| SMILES | cytotoxicity at 10 µM [%] |
| --- | --- |
| CN1CCCC(Cc2cncc(C(=O)NC3CC3)c2)C1 (centres undefined) | -25.6 |
| COCCN1CCCC1c1nccnc1Nc1ncc(C)s1 (centres undefined) | -7.99 |
| CCC(CC)(CNC(C)=O)NC(C)c1ccccc1 (centres undefined) | 4.99 |
| Cc1cncc(C(=O)N(c2ccc(F)cn2)C2CCOCC2)c1 | 0.0591 |
| Cc1csc(N(C)C(=O)C2CC(=O)N(CCc3ccccc3)C2)n1 (centres undefined) | -99.4 |
| Cc1nc(-c2ccc(CC(=O)N3CCN(C(=O)C4CC4)CC3)cc2)cs1 | 9.86 |
| O=C(NCc1ccc(N2CCCC2)nc1)N1CCc2sccc2C1 | -6.87 |
| COc1ccc(F)cc1C(C)NC(=O)Nc1nncs1 (centres undefined) | 12.4 |
| Cc1n[nH]c(C2CN(CC(=O)NCc3cccs3)CCO2)n1 (centres undefined) | -4.13 |
| Cc1noc(C(C)N2CCN(CC(=O)N3CCCC3)CC2)n1 (centres undefined) | 0.678 |
| COc1cccc(CC(=O)NCC(Cc2ccc(F)cc2)C(N)=O)c1 (centres undefined) | 4.78 |
| CN1CCN(C(=O)c2cnsn2)c2cc(F)ccc21 | -9.03 |
| CCC(CNC(=O)c1nc(=O)[nH][nH]1)Oc1cccc(F)c1 (centres undefined) | -6.76 |
| Cc1nn(-c2ccccc2)nc1C(=O)NCC(c1ccco1)N(C)C (centres undefined) | 6.51 |
| Cc1nc(C(=O)N(C)C2CC(=O)N(Cc3ccccc3)C2=O)cs1 (centres undefined) | 0.423 |
| O=C(c1ccc(N2CCCC2)nn1)N1CCCc2ccc(F)cc21 | -1.7 |
| CNS(=O)(=O)CC(=O)NC(C)Cc1ccc(Br)cc1 (centres undefined) | -10.9 |
| Cc1cc(C(=O)O)c2c(Br)cccc2n1 | -0.575 |
| CC(Cn1cccn1)NC(=O)NCCCN1CCCCCC1=O (centres undefined) | 12.3 |
| Cc1nsc(NC2CCOC3(CCCC3)C2)n1 (centres undefined) | 8.85 |
| Nc1cc(CCCNC(=O)NC2CC2)nn1-c1ccccc1 | 1.54 |
| Cc1cnn(CC2CCCN2Cc2coc(-c3cccs3)n2)c1 (centres undefined) | -3.01 |

| SMILES | cytotoxicity at 10 µM [%] |
| --- | --- |
| Cc1nc(C)n(CC2CN(Cc3cccc(C(N)=O)c3)CCO2)n1 (centres undefined) | 6.2 |
| Cc1ccc(N2CCc3ncnc(N(C)C)c3CC2)nn1 | -102 |
| CC1c2ncc(COCC3CC3)n2CCN1C(=O)c1ccn(C)n1 (centres undefined) | 0.993 |
| Cn1cc(-c2nnn3c2COC(CNC(=O)c2cccs2)C3)cn1 (centres undefined) | 3.31 |
| Cc1cc(C)c2c(NCCC34CCCN3CCC4)ncnc2n1 | -2.43 |
| CCn1c(C)nnc1SCCNc1cc(COC)ncn1 | 6.35 |
| CCS(=O)(=O)N1CCOC(CCCc2ccccc2)C1 (centres undefined) | -9.31 |
| CC(C)Cc1ncc2c(n1)CN(c1cc(NC3CC3)nc(N)n1)C2 | -5.82 |
| Cc1ccc(C)c2c(O)cc(CN[C@H]3CCCCNC3=O)nc12 | 5.63 |
| Cc1ccccc1CC1(C(=O)O)CCCN(c2ncccn2)C1 (centres undefined) | 1.25 |
| COCCn1ccnc1-c1cc(CN2CCCCC2)cs1 | -151 |
| CSCc1noc(CNC(=O)C2CCN(C(C)C)CC2)n1 | -2.86 |
| O=C(c1ccc(C2CCCN2)s1)N1CCN2CCC1CC2 (centres undefined) | -8.52 |
| Cc1cnc(C)c(N2CCC(c3nccn3Cc3cscn3)CC2)n1 | 1.89 |
| O=C(CO)N1CCC2(CC1)CC(=O)N(Cc1cc(F)cc(F)c1)C2 | 9.92 |
| CCN(C)[C@H]1CN(C(=O)c2cccc(N3CCS(=O)(=O)CC3)c2)C[C@@H]1O | -5.62 |
| CCCOC1CCCN(c2nc(COC)nc3c2cnn3C)C1 (centres undefined) | -1.42 |
| O=C(CCN1CCCO1)N1CC[C@@H](c2ccc3ccccc3c2)[C@H](O)C1 | -1.04 |
| O=C(CCc1cc2n(n1)CCCNC2)NCCS(=O)(=O)N1CCCC1 | 0.698 |
| Cc1nc(CN(Cc2cccnc2)Cc2ccsc2)c[nH]1 | 0.935 |
| CCc1cc(N2CCCNCC2)n2nc(C)c(C)c2n1 | 4.46 |
| Cc1cc(C)n(CC2CN(CC(=O)N3CCC3)CCO2)n1 (centres undefined) | -10.7 |

| SMILES | cytotoxicity at 10 µM [%] |
| --- | --- |
| Cc1cnn(CCNCC(=O)NC(C)c2ccc3c(c2)OCCO3)c1 (centres undefined) | -1.58 |
| COc1cc(C)nc(N2CCN(C(=O)c3cccc(C#N)c3)CC2)n1 | -3.54 |
| NC(=O)C1CCN(C(=O)NCc2ccc(-c3ccn[nH]3)cc2)CC1 | -1.73 |
| Cc1ccc(C(=O)NCCSCc2cccs2)cn1 | -3.95 |
| CS(=O)(=O)NC(=O)c1nnn(-c2ccccc2)c1C1CC1 | -7.09 |
| Cc1noc(C2CCCN(C(=O)CCCNc3ncccn3)C2)n1 (centres undefined) | -3.92 |
| CCOc1ccc(C2CCCN2C(=O)NCCn2ccnc2)cc1 (centres undefined) | 0.632 |
| CC(=O)N1CCN(C(=O)CCn2c(C)nc3ccccc3c2=O)CC1 | -4.81 |
| Cc1nn(C)c(Cl)c1C1CCCN1Cc1ccccn1 (centres undefined) | -0.459 |
| COc1ccc(C(=O)N2CCCC(n3cncn3)C2)nn1 (centres undefined) | 5.58 |
| Cc1c(F)cc(C(=O)O)cc1S(=O)(=O)Nc1ccc(F)c(C#N)c1 | -6.02 |
| CN(C)C(=O)Cc1nc(CN2CCn3c(nnc3C3CC3)C2)cs1 | -9.66 |
| Cc1cnn(CC2CCCN2Cc2ncc(-c3ccccc3)o2)c1 (centres undefined) | -8.4 |
| COc1ccc(COCC(O)CNC(=O)c2cccnc2)cc1 (centres undefined) | 7.94 |
| Cc1cccc(C(=O)NCc2ccc(N3CCCCC3)nc2)n1 | 4.26 |
| O=C1CC[C@@H]2[C@@H](CCN2Cc2ccncc2)N1c1ccccc1 | -1.88 |
| O=C([C@H]1CN(CCc2ccccc2)C[C@H]2OCC[C@@H]12)N1CCCO1 | -9.49 |
| Cn1ncc2c1CN(Cc1ccc(F)cc1)CC2COCC1CC1 (centres undefined) | 9.55 |
| COc1ccc(N2CCCC3(C2)CN(c2cccnc2)CCO3)cc1 (centres undefined) | 6.59 |
| Cc1ccc(CN2CCc3[nH]nc(C(=O)N(C)C)c3C2)s1 | -7.55 |
| CC(C)CN1CCS(=O)(=O)[C@@H]2CCN(S(=O)(=O)c3ccccc3)CC[C@@H]21 | 3.62 |
| Cc1ncnc2c1CCN(Cc1nccs1)CC2 | 9.91 |

| SMILES | cytotoxicity at 10 µM [%] |
| --- | --- |
| CS(=O)(=O)NCc1cnc2n1CCN(Cc1cccs1)CC2 | 3.04 |
| O=C(c1ccno1)N1CCO[C@@H]2CC(COCc3ccccn3)C[C@H]21 (some centres undefined) | -103 |
| Cn1nc(COCC2CC2)c2c1CN(C(=O)c1ccno1)CC2 | -5.91 |
| Fc1ccc(CN2CCc3ncnc(C4CCOC4)c3CC2)cc1 (centres undefined) | 12.3 |
| Cc1ccc(S(=O)(=O)NCC(C)(C)N)c(F)c1 | 7.42 |
| CNC(=O)CN1CCC2(CCCN(CC3CCOC3)C2)CC1 (centres undefined) | -107 |
| CN1CCn2c(-c3cccc(F)c3)cnc2C12CCN(CC1CC1)CC2 | 8.13 |
| Cc1ccc(CS(=O)(=O)N2Cc3c(CN(C)C)nn(C)c3C2)cc1 | -98.2 |
| CC(C)N(C)C[C@H]1C[C@@H]2CN(Cc3ccco3)C[C@@H]2O1 | -4.22 |
| CNC(=O)CN1CCO[C@H]2CN(CC3CCOC3)C[C@H]21 (some centres undefined) | 7.64 |
| Cn1ccnc1CN1CCC2(CC1)CCN(c1cncnc1)C2=O | -65 |
| COCCN1CCC2(CCCN(Cc3ccoc3)C2)C1=O (centres undefined) | 0.582 |
| CC1=N[C@@]2(CC[C@@H]3CN(Cc4ccc(C)cc4)C[C@@H]32)C(=O)N1CC1CC1 | 1.7 |
| Cc1ccc(CN2C[C@@H]3CN(C(=O)c4cccn4C)C[C@@H]3C2)cc1 | -4.25 |
| CN(C)[C@@H]1CN(C(=O)CCc2ccccc2)[C@@H]2CCCO[C@H]12 | -3.02 |
| CC(C)N1CCC(c2nc3ccc(-c4ccnn4C)cn3n2)CC1 | 14.9 |
| CC(C)NC(=O)C1c2c(ncn2C(C)C)CCN1Cc1ccccc1 (centres undefined) | 0.167 |
| Cc1ccc(CN2CC[C@H]3[C@H]2CCN3S(=O)(=O)C2CC2)cc1 | 10.2 |
| CC(C)CN1CCCC2(CCN(c3ccc(C#N)cn3)C2)C1 (centres undefined) | 5.22 |
| COCC1N(C(=O)Nc2ccccc2)C2CCC1(O)CC2 (centres undefined) | 3.15 |
| CN1[C@@H]2CC[C@H]1CN(C(=O)c1sccc1S(N)(=O)=O)CC2 | 1.95 |
